# CRFBP-R2 agonist – agonists of human CRF-binding protein/CRF-R2 receptor complex | HEK293 CRF-R2/CRF-BP, calcium dye fluorescence (FLIPR); percent of saturating CRF peptide response | activation, % at 13.2 µM | hit rate 0.46% among 350,000;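 active = activation of at least 50%, plus an integration ratio under a set limit after plate pattern correction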;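 note: plate controls were neutral control wells without compound for no effect and CRF at EC100 for full effect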
# DDE Tn6 FP inh – inhibitors of Tn6 peptide binding to human fibrin DD(E); P02675; Fibrin DD(E) TRITC-Tn6 fluorescence polarization displacement; inhibition, % at 8.3 µM; hit rate 0.21% among 370,000; AID 720509;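 active = inhibition above a per-campaign cutoff: mean of compounds within control limits plus 3 SD, cut at about 15% in these data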;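 note: 0% = median of all compound wells on the plate and 100% = blocking peptide control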
# proKLK7 act – activates the human kallikrein-7 zymogen; P49862; purified proKLK7, EDANS-DABCYL substrate fluorescence; 100% is mature enzyme control, 0% vehicle; activation, % at 7 µM; hit rate 0.9% among 370,000; AID 652039;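 active = activation above the mean of all tested compounds plus 3 SD, computed per campaign excluding outliers beyond control limits, cut at about 13% in these data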
# Tn7 DDE FP – DD(E)-Tn7 binding inhibition, primary FP screen; FP displacement of FITC-Tn7 peptide from fibrin DD(E); 0% = median of compound wells per plate; inhibition, % at 8.3 µM; hit rate 0.13% among 370,000;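 active = inhibition above the mean of compounds falling within the control limits plus 3 SD of them, cut at about 14% in these data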;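 note: 0% = plate median of compound wells and 100% = 10 µM Aha-Tn7 peptide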
#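 assay system = human clot-derived fibrin DD(E) complex | quantity = Fibrin-DD(E) at 2 µM final | timing = 10 min preincubation, 3 h with tracer, room temperature | signal = fluorescence polarization | measure = percent inhibition | benchmarks = high control wells with 10 µM unlabelled Aha-Tn7 peptide (full inhibition) | replicates = singlicate testing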
# CRFR2-BP antag – CRF-BP/CRF-R2 complex antagonism. inhibition, % at 11.8 µM. hit rate 0.59% among 350,000. HEK293 CRF-R2/CRF-BP, CRF-induced calcium fluorescence. AID 588475;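 active = inhibition of the ligand-induced calcium signal above about 50% at the single tested concentration, limit read from the data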
# NRP1-CendR mod – alters CendR peptide binding to human NRP-1. O14786. FAM-RPARPAR peptide binding to NRP-1, fluorescence polarization. inhibition, % at 25 µM. hit rate 0.85% among 360,000. AID 602438;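 active = inhibition or corrected inhibition above about 18%, plus a signal ratio from 0.5 to 1.5, limit read from the data, passing the limit was not always enough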
# Target sequence (O14786 whole entry, looked up): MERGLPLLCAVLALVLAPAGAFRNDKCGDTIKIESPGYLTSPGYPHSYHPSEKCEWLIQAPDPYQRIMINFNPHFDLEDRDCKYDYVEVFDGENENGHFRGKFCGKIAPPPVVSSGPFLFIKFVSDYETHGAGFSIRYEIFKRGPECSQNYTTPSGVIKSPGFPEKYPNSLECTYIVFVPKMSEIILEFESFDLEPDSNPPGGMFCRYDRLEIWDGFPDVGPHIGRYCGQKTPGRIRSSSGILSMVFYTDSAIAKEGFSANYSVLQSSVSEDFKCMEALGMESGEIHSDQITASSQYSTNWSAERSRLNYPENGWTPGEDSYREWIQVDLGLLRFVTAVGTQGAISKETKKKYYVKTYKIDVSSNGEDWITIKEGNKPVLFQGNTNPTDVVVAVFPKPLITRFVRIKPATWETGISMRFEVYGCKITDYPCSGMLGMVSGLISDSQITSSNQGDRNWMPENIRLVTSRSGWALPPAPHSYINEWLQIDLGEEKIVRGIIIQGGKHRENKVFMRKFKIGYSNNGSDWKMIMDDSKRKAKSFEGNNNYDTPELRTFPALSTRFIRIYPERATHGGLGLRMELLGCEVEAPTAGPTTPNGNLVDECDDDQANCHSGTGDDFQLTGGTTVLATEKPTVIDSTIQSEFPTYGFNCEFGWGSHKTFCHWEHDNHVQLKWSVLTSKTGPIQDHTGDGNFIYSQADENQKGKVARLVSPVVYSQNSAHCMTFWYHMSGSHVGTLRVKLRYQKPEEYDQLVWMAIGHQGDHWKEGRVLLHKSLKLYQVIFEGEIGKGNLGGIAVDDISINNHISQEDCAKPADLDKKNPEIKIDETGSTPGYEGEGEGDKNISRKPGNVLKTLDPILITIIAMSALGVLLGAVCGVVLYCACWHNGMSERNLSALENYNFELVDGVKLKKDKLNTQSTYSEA
# * = called active by the depositor; x = not tested or not shown. Shown are actives, neighbours in structure and some others; about 2.9% of the full set was active somewhere.
SMILES,CRFBP-R2 agonist,DDE Tn6 FP inh,proKLK7 act,Tn7 DDE FP,CRFR2-BP antag,NRP1-CendR mod
COc1ccc(-c2ccc3c(c2)CN(C(=O)NC2CCCCC2)Cc2cnnn2-3)cc1,x,-5,-2,4,x,7
CN1CCN(c2ccc(/C=C3\C(=O)NC(=S)N(c4cccc(Br)c4)C3=O)o2)CC1,164*,9,0,4,-180,136
O=C1NCN(c2ccccc2)C12CCN(C(c1ccnc3ccccc13)c1nnnn1-c1ccc3c(c1)OCCO3)CC2 (configuration not stated),x,-5,0,-4,x,-1
CN1CCN(c2ccc([N+](=O)[O-])c(Sc3ccccn3)c2)CC1,-1,-12,0,-1,9,28*
O=C(CNCc1c(F)cccc1F)N1CCC2(CC1)OCCO2,x,-7,0,-2,x,x
COc1cccc(C(c2nnnn2C(C)(C)C)N2CCC3(CC2)C(=O)NCN3c2ccccc2)c1OC (configuration not stated),x,-2,0,-7,x,4
CCOC(=O)CC[C@@H]1CC[C@]2(CCCN(Cc3cccnc3)C2)O1,x,-4,-1,-3,x,x
CCOc1ccc(N2C(=O)NC(=O)/C(=C\c3ccc(N4CCCCC4)o3)C2=O)cc1,57*,-10,0,-3,-41,-26
CN1C2CCC1CC(OC(c1ccccc1)c1ccc(Cl)cc1)C2 (configuration not stated),x,-1,0,-4,x,x
Cn1c(O)c(/C=C/C=Nc2ccccc2)c(=O)n(C)c1=O,85*,0,0,-20,-63,-138
CCOC(=O)Cn1cc(C=C2C(=O)N(C)C(=O)N(C)C2=O)c2ccccc21,66*,-5,1,-3,-49,146
COC(=O)C(O)(c1ccc(NC(=O)c2cccs2)c(C)c1)C(F)(F)F (configuration not stated),-1,-5,0,4,9,-3
Cc1ccc2c(c1)C1CN(C)CCC1N2C(=O)Nc1cccc(C(F)(F)F)c1 (configuration not stated),-1,5,0,-1,-25,-4
O=C1NCN(c2ccccc2)C12CCN(C(c1cc3ccccc3o1)c1nnnn1Cc1ccccc1)CC2 (configuration not stated),x,4,0,3,x,16
Cn1cc(C(=O)OCC(=O)Nc2ccccc2)c2ccccc21,-4,-6,0,4,2,21*
CC(C)(C)n1nnnc1C(CCc1ccccc1)N1CCC2(CC1)C(=O)NCN2c1ccccc1 (configuration not stated),x,4,1,3,x,9
CN1C(=O)C(=Cc2ccc(N3CCOCC3)o2)C(=O)N(C)C1=S,239*,-3,0,-2,-201,-68
CCC(c1nnnn1C(C)(C)C)N1CCC2(CC1)C(=O)NCN2c1ccccc1 (configuration not stated),x,4,1,-10,x,30*
O=C(C(=C1N(Cc2ccc(Cl)nc2)CCN1Cc1ccc(Cl)nc1)[N+](=O)[O-])C(Cl)Cl,148*,6,-1,-1,-91,15
C[N+]1=C(/C=C/Nc2ccccc2)C(C)(C)c2ccccc21,2,0,0,-6,-19,-14
Clc1ccc(-c2nc3ccc(Cl)cn3c2CN2CCOCC2)cc1,0,-1,0,10,9,50*
CC(=O)N1CCC(N2CCCC(C(=O)c3cccc(Cl)c3)C2)CC1 (configuration not stated),2,-4,0,3,67*,1
COC1CC=C2CCN3CCC4=C(CC(=O)OC4)C23C1 (configuration not stated),x,-8,1,-5,x,x
COCCCn1c(-c2ccc(OC)cc2)cc(C(=O)NC2CCCCCCC2)c1C,-3,2,0,0,86*,1
CN1C(=O)/C(=C\c2ccc(N3CCCCC3)o2)C(=O)NC1=S,130*,3,0,-12,-69,-107
SMILES,CRFBP-R2 agonist,DDE Tn6 FP inh,proKLK7 act,Tn7 DDE FP,CRFR2-BP antag,NRP1-CendR mod
O=C(N/N=C/c1c(O)n(CCC2=CCCCC2)c(=S)[nH]c1=O)c1ccccc1,1,2,-2,1,55*,-36
CCCCNC(=O)c1c(N)n(CCCOC)c2nc3ccccc3nc12,3,-2,-31,3,-21,-1
CSCCC(c1nnnn1C1CCCCC1)N1CCC2(CC1)C(=O)NCN2c1ccccc1 (configuration not stated),x,2,1,-4,x,24*
CCN1C(=O)C(=Cc2ccc(N3CCOCC3)o2)C(=O)N(CC)C1=S,36,1,0,2,-68,-29
Cc1ccc(OC(=O)N(C)C[C@H]2OCc3cnnn3CCCC(=O)N([C@@H](C)CO)C[C@@H]2C)cc1,x,0,0,0,x,x
CNC(=S)N1CCN(CCN=Cc2c(O)n(-c3ccc(C)cc3)c(=S)[nH]c2=O)CC1,2,1,0,4,-5,1
CCCC(=O)N1c2ccc(Cl)cc2C(c2ccccc2)=NCC1C(=O)NC(C)(C)C (configuration not stated),x,5,0,-2,x,x
CSCCC(c1nnnn1C1CCCC1)N1CCC2(CC1)C(=O)NCN2c1ccccc1 (configuration not stated),x,-2,0,-2,x,21
CN1/C(=C\C=C2C(=O)NC(=O)NC2=O)C(C)(C)c2ccccc21,378*,5,0,-29,-383,60
CCN(CC)c1ccc(/C=N/c2sc3c(c2C#N)C2CCN3CC2)c(O)c1,171*,x,x,x,-160,132
COC(=O)C1=C(c2cccc(C#N)c2)C[C@@H]2CC[C@H]1N2C(=O)NC(C)C,-1,5,0,-4,-5,22*
CCOc1ccc(-n2c(O)c(/C=C3\C=Nc4ccccc43)c(=O)[nH]c2=O)cc1,108*,-1,-1,-8,-62,-89
COC(=O)C1=C(c2ccc(-c3ccccc3)c(F)c2)C[C@@H]2CC[C@H]1N2C(=O)N1CCC(O)CC1,-3,0,0,1,5,1
CCC1CN2CCc3cc(OC)c(OC)cc3C2CC1CC1NCCc2c1[nH]c1ccc(O)cc21 (configuration not stated),5,6,8,-3,51*,-10
CN1C2CCC1C(C(=O)Oc1ccccc1)C(c1ccc(Cl)cc1)C2 (configuration not stated),x,-7,0,3,x,x
COC(=O)C1=C(c2ccccc2)C[C@@H]2CC[C@H]1N2C,-1,6,1,4,6,25*
CCCCn1c(O)c(/C=C/C=Nc2ccccc2)c(=O)[nH]c1=O,113*,-1,0,-5,-134,-79
CCCNC(=O)N1[C@H]2CC[C@@H]1C(C(=O)OC)=C(c1ccc(OC(F)(F)F)cc1)C2,0,1,0,-1,-2,29*
O=C(NCCN1CCC2(CC1)C(=O)NCN2c1ccccc1)c1ccc(F)cc1,x,-6,1,2,x,x
O=C(N/N=C/c1c(O)n(CCC2=CCCCC2)c(=O)[nH]c1=O)c1ccccc1,2,0,-7,-1,25,0

# Bioassay records: PubChem, several laboratories
